MEKK3 PB1 HTS: modulators of MEKK3-MEK5 PB1 binding, primary screen, biochemical, wildtype MEKK3, multiplex bead flow cytometry, Alexa488-MEK5 | Mitogen-activated protein kinase kinase kinase 3 (Homo sapiens), Q99759 | bead-based flow cytometry, Alexa488-MEK5 binding to MEKK3; actives lie on both sides; 0 = blocked by unlabeled MEK5, 100 = vehicle | binding response (% of control), % at 10 µM | actives 1.4% (n = 290,000) | AID 1529, 2009;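 active = binding response more than 3 SD above or below the average of its plate-row segment, actives on both sides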;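 also: Alexa488 bead fluorescence after subtracting the streptavidin-only scavenger bead signal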
Target sequence (Q99759 whole entry, looked up): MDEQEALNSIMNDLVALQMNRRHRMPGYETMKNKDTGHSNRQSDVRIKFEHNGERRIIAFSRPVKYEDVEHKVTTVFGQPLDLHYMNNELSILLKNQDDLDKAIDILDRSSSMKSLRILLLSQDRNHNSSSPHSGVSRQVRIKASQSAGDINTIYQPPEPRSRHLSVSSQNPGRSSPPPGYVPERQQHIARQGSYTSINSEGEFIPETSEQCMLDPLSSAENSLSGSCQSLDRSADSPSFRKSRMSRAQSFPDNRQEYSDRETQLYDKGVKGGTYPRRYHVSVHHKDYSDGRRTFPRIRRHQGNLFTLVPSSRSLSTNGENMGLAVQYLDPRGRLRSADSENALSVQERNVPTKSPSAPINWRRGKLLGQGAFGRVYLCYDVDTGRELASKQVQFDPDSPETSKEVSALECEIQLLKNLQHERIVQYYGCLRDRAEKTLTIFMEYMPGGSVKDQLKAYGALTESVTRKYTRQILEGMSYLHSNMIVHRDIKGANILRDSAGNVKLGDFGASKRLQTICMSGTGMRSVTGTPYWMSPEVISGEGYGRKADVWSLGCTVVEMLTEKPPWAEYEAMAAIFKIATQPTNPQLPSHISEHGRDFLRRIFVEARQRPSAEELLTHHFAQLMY
ABCB1 block: ABCB1 efflux pump inhibitors, primary screen, cell-based, multiplex, flow cytometry, ABCG2 counter-screen. AID 1326, 2008. actives 0.067% (n = 190,000). ATP-dependent translocase ABCB1 (Homo sapiens), P08183. inhibition, % at 6.6 µM. CCRF-Adr cells, JC-1 efflux; in the data active = inhibition above about 40%;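 also: 0% = vehicle and 100% = reference inhibitor; higher value means more JC-1 retained so stronger ABCB1 efflux block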
MEKK2 mut-MEK5: MEK5 binding signal on mutant MEKK2 PB1, primary screen, biochemical, multiplex bead flow cytometry, Alexa488-MEK5; percent response, % at 10 µM; actives 0.35% (n = 290,000); Alexa488-MEK5 binding to MEKK2 mutant; in the data active = percent response above about 24%, passing the limit was not always enough
ABCG2 block: ABCG2 efflux pump inhibitors, primary screen, multiplex with ABCB1, IgMXP3 cells, flow cytometry; inhibition, % at 6.6 µM; JC-1 efflux; actives 0.1% (n = 190,000); Broad substrate specificity ATP-binding cassette transporter ABCG2 (Homo sapiens), Q9UNQ0;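 active = inhibition above 80%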;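 also: 0% = DMSO and 100% = nicardipine control wells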
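Incubation: cells with compound and JC-1, 10 min at 25 °C, rotating, no wash / Test system: IgMXP3 (ABCG2) plus far-red-tagged CCRF-Adr (ABCB1) cells / Compound dosing: one concentration, 6.6 µM final / Also added: JC-1 fluorescent substrate / Evaluation: efflux inhibition in percent versus controls / Detection: flow cytometry, 530 nm JC-1 signal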
MEKK2 WT-MEK5: modulators of MEK5 binding to wildtype MEKK2, primary screen, biochemical, multiplex bead flow cytometry, Alexa488-MEK5. Mitogen-activated protein kinase kinase kinase 2 (Homo sapiens), Q9Y2U5. Alexa488-MEK5 binding to MEKK2 WT; actives lie on both sides. binding response (% of control), % at 10 µM. actives 1.1% (n = 290,000); in the data active = binding response below about 67% or above about 130%
MEKK2wt confirm: modulators of MEK5 binding to wildtype MEKK2, confirmation, biochemical, single concentration, multiplex bead flow cytometry; shares compounds with MEKK3 PB1 HTS; Alexa488-MEK5 binding to MEKK2 WT; actives lie on both sides; binding response (% of control), % at 10 µM; actives 2.4% (n = 5,900); in the data active = binding response below about 16% or above about 210%; inactive = in between
MEKK2mut confirm: mutant MEKK2 PB1-MEK5 binding signal retest – biochemical, single concentration, multiplex bead flow cytometry, confirmation; percent response, % at 10 µM; AID 1893, 2009; Alexa488-MEK5 binding to MEKK2 mutant; shares compounds with MEKK3 PB1 HTS; actives 2% (n = 5,900); in the data active = percent response mostly above about 71%, no sharp cut-off; inactive = mostly below about 38%;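 also: higher means compound restores mutant binding toward wildtype level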
MEKK3 confirm: MEKK3 wild-type PB1 binding to MEK5, inhibitors, confirmation, biochemical, bead multiplex flow cytometry, single concentration, wildtype. actives 1.8% (n = 5,900). AID 1894, 2009. binding response (% of control), % at 10 µM. shares compounds with MEKK3 PB1 HTS. Alexa488-MEK5 binding to MEKK3; active compounds read low;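 active = binding response below 72% of control, or above a set upper limit, though filed actives all read lower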;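 also: 100% = DMSO only wells and 0% = binding blocked by excess unlabeled MEK5; lower values mean stronger disruption of MEK5 binding to MEKK3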
* = called active by the depositor; . = not tested or not shown; [ ] = another dose, or the depositor's remark. Most compounds without a hit are left out; they make up all but 2.3% or so of the library.

SMILES	MEKK3 PB1 HTS	ABCB1 block	MEKK2 mut-MEK5	ABCG2 block	MEKK2 WT-MEK5	MEKK2wt confirm	MEKK2mut confirm	MEKK3 confirm
O=C(OCC(=O)N1CCN(Cc2ccccc2)CC1)c1ccc(Cl)cc1	4.0*[inhibitor]	0	-42	1	6.0*[inhibitor]	99	-3	98
O=C(NNCC(O)COc1ccccc1)c1ccccc1 (configuration not stated)	138*	0	0	2	105	91	-6	101
Cc1cnc(C(=O)Nc2nccs2)cn1	2.0*[inhibitor]	0	-19	0	2.0*[inhibitor]	108	6	111
Cn1c(C(=O)NCCCN2CCN(c3ccccc3F)CC2)cc2c(=O)[nH]c3ccccc3c21	111	0	28	2	148*	130	5	104
Cc1ccccc1OCC(=O)N/N=C/c1ccc(N2CCOCC2)o1	100	.	-3	.	99	.	.	.
Cc1cc(NC(=O)CCC(=O)N(c2ccccc2)C(C(=O)NC2CCCC2)c2ccccc2)no1 (configuration not stated)	113	1	27*	2	101	100	1	104
Cc1ccc(NC(=O)CSc2ccc(-c3ccc4c(c3)OCO4)nn2)cc1F	132*	-1	0	-7	101	107	10	109
Cc1[nH]c2ccccc2c1/C=N/NC(=O)c1cccs1	98	0	128*	1	88	104	2	98
COc1ccccc1NC(=O)C(C/C=C(\C)Cl)C(C)=O (configuration not stated)	79*[inhibitor]	0	-9	1	83	103	-6	101
Cc1ccccc1NC(=O)c1nn(C)c2c1CS(=O)(=O)c1ccccc1-2	102	.	9	.	106	.	.	.
COc1ccc(/C=C(\NC(=O)c2ccc(OC)cc2)C(=O)N2CCCCC2)cc1	98	.	4	.	98	.	.	.
CCOC(=O)c1c(NC(=O)CN2CCOCC2)sc2c1CC(C)(C)OC2	3.0*[inhibitor]	4	-20	1	4.0*[inhibitor]	106	3	101
Cc1nc(SCC(=O)NCc2ccco2)c2c(C)c(C)sc2n1	101	1	1	9	100	.	.	.
COc1ccc(C(CCNCc2ccc(OC(C)C)cc2)c2ccccc2OC)cc1 (configuration not stated)	111	.	40*	.	199*	198	70*	111
CCn1c(SCC(=O)N/N=C/c2cc(OC)c(O)c(OC)c2)nc2ccccc21	100	-1	-2	6	99	.	.	.
COC(=O)C1=C(C)N(Cc2ccccc2)C(=NCc2ccccc2)N[C@H]1c1cccc(F)c1	109	.	35*	.	137*	132	27	106
CC1CCN(S(=O)(=O)c2ccc(NC(=O)C3CCN(C(=O)c4ccco4)CC3)cc2)CC1	96	.	8	.	101	.	.	.
Cc1nc2cc(C(=O)NCc3ccc4c(c3)OCO4)ccc2n1-c1ccc(Br)cc1	65*[inhibitor]	0	-2	3	92	98	3	96
CCOP(=O)(OCC)C(Nc1cccc(C(F)(F)F)c1)c1ccc(C)cc1 (configuration not stated)	66*[inhibitor]	0	0	1	103	103	2	108
COc1ccc(Nc2nc(C)c3ccccc3n2)cc1	117	0	16	1	140*	105	-1	103
CS(=O)(=O)N1CCc2cc(C(=O)N3CCCC3)ccc21	132*	0	1	0	119	97	-4	104
O=C(O)c1cccc(Nc2ccnc(Nc3cccc(C(=O)O)c3)n2)c1	108	.	10	.	108	.	.	.
Cc1ccc(OCCCCN2CCc3ccccc3C2)c(C)c1	116	.	18	.	139*	104	0	99
CCCCCOc1ccc(C(O)C(CN2CCOCC2)c2ccccc2)cc1 (configuration not stated)	102	.	6	.	105	.	.	.
COc1ccc(C2C(C(=O)N3CCCCC3)CC(=O)N2c2ccc(OC)cc2)cc1 (configuration not stated)	127*	0	4	-5	118	95	-8	95
SMILES	MEKK3 PB1 HTS	ABCB1 block	MEKK2 mut-MEK5	ABCG2 block	MEKK2 WT-MEK5	MEKK2wt confirm	MEKK2mut confirm	MEKK3 confirm
Cc1ccc(S(=O)(=O)N2CCN(C(C)CC(=O)O)CC2)cc1 (configuration not stated)	3.0*[inhibitor]	1	2	4	3.0*[inhibitor]	99	-1	101
NC(=O)COC(=O)c1ccccc1OCc1ccccc1Cl	125	1	457*	49	640*	102	3	103
Cc1ccc2nc(Cl)c3cc(C(=O)N(CCN(C)C)Cc4ccco4)sc3c2c1	96	1	5	2	149*	137	21	104
O=C(NC(=O)c1ccccc1)Nc1ccc(Cl)cn1	100	.	-2	.	99	.	.	.
O=c1[nH]c2ccc(NC(=S)NCCc3ccccc3)cc2[nH]1	41*[inhibitor]	.	-13	.	44*[inhibitor]	96	3	101
C/C(CC(=O)Nc1ccc2ccccc2c1)=N\NC(=O)c1ccc(O)c(O)c1	104	.	8	.	95	.	.	.
Cc1ccc(-c2nc3ccccc3c(=O)n2CCCN2CCOCC2)cc1	91	1	-2	2	91	.	.	.
O=c1oc2ccccc2c2c1SC(C(F)(F)F)C2 (configuration not stated)	99	0	3	3	103	.	.	.
S=C(NCC1CCCO1)Nc1ccc(Cl)cc1 (configuration not stated)	141*	0	1	1	107	98	-11	94
COc1ccc(C(=O)N2CCOCC2)cc1Br	125*	1	7	5	121	93	-3	96

Bioassay records deposited in PubChem BioAssay by NMMLSC.
